Experimental data as given in ChEMBL document CHEMBL3217692, “Synthesis and cytotoxicity evaluation of novel pyrido[3,4-d]pyrimidine derivatives as potential anticancer agents” (2012).

Tests used:
Format in all cases: functional
[1] = Cytotoxicity against human NCI-ADR-RES cells assessed as cell growth at 10 uM after 48 hrs by sulforhodamine B assay relative to control; settings: read-out: Activity
Procedure, shortened: (§1)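 Adherent cells were grown in RPMI 1640 with 5% FBS and 2 mM L-glutamine, seeded at 5000–40 000 cells/well by doubling time, and held 24 h at 37 °C, 5% CO2 before drug. Time-zero plates were TCA-fixed. Compound in DMSO, single dose 10 μM, 48 h. Cells were fixed with cold TCA (final 10%, 60 min, 4 °C) and stained with 0.4% SRB. Bound dye was dissolved in 10 mM Tris base and read at 515 nm. Percent growth was derived from time-zero, control and treated absorbances.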

[2] = Cytotoxicity against human OVCAR8 cells assessed as cell growth at 10 uM after 48 hrs by sulforhodamine B assay relative to control; settings: OVCAR-8, 48 h, read-out: Activity; procedure, shortened: as §1
[3] = Cytotoxicity against human OVCAR5 cells assessed as cell growth at 10 uM after 48 hrs by sulforhodamine B assay relative to control; settings: OVCAR-5, 48 h, read-out: Activity; procedure, shortened: as §1
[4] = Cytotoxicity against human OVCAR3 cells assessed as cell growth at 10 uM after 48 hrs by sulforhodamine B assay relative to control; settings: OVCAR-3, 48 h, read-out: Activity; procedure, shortened: as §1
IGROV-1 = assay: Cytotoxicity against human IGROV1 cells assessed as cell growth at 10 uM after 48 hrs by sulforhodamine B assay relative to control; settings: IGROV-1, 48 h, read-out: Activity; procedure, shortened: as §1
[5] = Cytotoxicity against human UACC62 cells assessed as cell growth at 10 uM after 48 hrs by sulforhodamine B assay relative to control; settings: UACC-62, 48 h, read-out: Activity
Procedure, shortened: (§2)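 NCI-60 single-dose screen. Cells were grown in RPMI 1640 with 5% FBS and 2 mM L-glutamine, seeded at 5000–40 000 cells/well according to doubling time, and pre-incubated 24 h at 37 °C, 5% CO2. Time-zero plates were TCA-fixed at dosing. Compound in DMSO was given at 10 μM for 48 h. Cells were then fixed in cold TCA, stained with 0.4% SRB, solubilised in 10 mM Tris base and read at 515 nm. Growth % was calculated from time-zero, control and treated absorbances.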

M14 = assay: Cytotoxicity against human M14 cells assessed as cell growth at 10 uM after 48 hrs by sulforhodamine B assay relative to control; settings: M14, 48 h, read-out: Activity; procedure, shortened: as §1
Malme-3M = assay: Cytotoxicity against human MALME-3M cells assessed as cell growth at 10 uM after 48 hrs by sulforhodamine B assay relative to control; settings: read-out: Activity; procedure, shortened: as §1
LOX IMVI = assay: Cytotoxicity against human LOXIMVI cells assessed as cell growth at 10 uM after 48 hrs by sulforhodamine B assay relative to control; settings: read-out: Activity; procedure, shortened: as §1
U-251 = assay: Cytotoxicity against human U251 cells assessed as cell growth at 10 uM after 48 hrs by sulforhodamine B assay relative to control; settings: U-251, 48 h, read-out: Activity; procedure, shortened: as §2
SNB-19 = assay: Cytotoxicity against human SNB19 cells assessed as cell growth at 10 uM after 48 hrs by sulforhodamine B assay relative to control; settings: SNB-19, 48 h, read-out: Activity; procedure, shortened: as §1
SF-268 = assay: Cytotoxicity against human SF268 cells assessed as cell growth at 10 uM after 48 hrs by sulforhodamine B assay relative to control; settings: SF-268, 48 h, read-out: Activity; procedure, shortened: as §1
HT-29 = assay: Cytotoxicity against human HT-29 cells assessed as cell growth at 10 uM after 48 hrs by sulforhodamine B assay relative to control; settings: HT-29, 48 h, read-out: Activity; procedure, shortened: as §1
[6] = Cytotoxicity against human HCT15 cells assessed as cell growth at 10 uM after 48 hrs by sulforhodamine B assay relative to control; settings: HCT-15, 48 h, read-out: Activity; procedure, shortened: as §1
HCT-116 = assay: Cytotoxicity against human HCT116 cells assessed as cell growth at 10 uM after 48 hrs by sulforhodamine B assay relative to control; settings: HCT-116, 48 h, read-out: Activity; procedure, shortened: as §1
NCI-H522 = assay: Cytotoxicity against human NCI-H522 cells assessed as cell growth at 10 uM after 48 hrs by sulforhodamine B assay relative to control; settings: NCI-H522, 48 h, read-out: Activity; procedure, shortened: as §1
NCI-H460 = assay: Cytotoxicity against human NCI-H460 cells assessed as cell growth at 10 uM after 48 hrs by sulforhodamine B assay relative to control; settings: NCI-H460, 48 h, read-out: Activity; procedure, shortened: as §1
NCI-H322M = assay: Cytotoxicity against human NCI-H322M cells assessed as cell growth at 10 uM after 48 hrs by sulforhodamine B assay relative to control; settings: read-out: Activity; procedure, shortened: as §1
NCI-H23 = assay: Cytotoxicity against human NCI-H23 cells assessed as cell growth at 10 uM after 48 hrs by sulforhodamine B assay relative to control; settings: NCI-H23, 48 h, read-out: Activity; procedure, shortened: as §1
HOP-62 = assay: Cytotoxicity against human HOP62 cells assessed as cell growth at 10 uM after 48 hrs by sulforhodamine B assay relative to control; settings: HOP-62, 48 h, read-out: Activity; procedure, shortened: as §1
[7] = Cytotoxicity against human EKVX cells assessed as cell growth at 10 uM after 48 hrs by sulforhodamine B assay relative to control; settings: read-out: Activity; procedure, shortened: as §1
A549 = assay: Cytotoxicity against human A549 cells assessed as cell growth at 10 uM after 48 hrs by sulforhodamine B assay relative to control; settings: A549, 48 h, read-out: Activity; procedure, shortened: as §1
RPMI-8226 = assay: Cytotoxicity against human RPMI8226 cells assessed as cell growth at 10 uM after 48 hrs by sulforhodamine B assay relative to control; settings: RPMI-8226, 48 h, read-out: Activity
Procedure, shortened: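 Suspension lines were cultured in RPMI 1640 with 5% FBS and 2 mM L-glutamine, plated at 5000–40 000 cells/well and preincubated 24 h (37 °C, 5% CO2). Compound in DMSO was given at a single 10 μM dose for 48 h. Settled cells were fixed with 80% TCA (final 16%), then stained with SRB and read at 515 nm. Growth percentage was taken relative to time-zero and untreated control absorbances.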

ACHN = assay: Cytotoxicity against human ACHN cells assessed as cell growth at 10 uM after 48 hrs by sulforhodamine B assay relative to control; settings: read-out: Activity; procedure, shortened: as §1
RXF 393 = assay: Cytotoxicity against human RXF393 cells assessed as cell growth at 10 uM after 48 hrs by sulforhodamine B assay relative to control; settings: RXF 393, 48 h, read-out: Activity; procedure, shortened: as §1
SN12C = assay: Cytotoxicity against human SN12C cells assessed as cell growth at 10 uM after 48 hrs by sulforhodamine B assay relative to control; settings: read-out: Activity; procedure, shortened: as §1
[8] = Cytotoxicity against human UO31 cells assessed as cell growth at 10 uM after 48 hrs by sulforhodamine B assay relative to control; settings: UO-31, 48 h, read-out: Activity; procedure, shortened: as §2
[9] = Cytotoxicity against human Hs 578T cells assessed as cell growth at 10 uM after 48 hrs by sulforhodamine B assay relative to control; settings: read-out: Activity; procedure, shortened: as §1
T47D = assay: Cytotoxicity against human T47D cells assessed as cell growth at 10 uM after 48 hrs by sulforhodamine B assay relative to control; settings: read-out: Activity; procedure, shortened: as §1

Question: What does the source list for `COc1nccc2c(-c3cccc(F)c3)nc(N)nc12`?
Answer: growth at 10 µM [1]: 110%; growth at 10 µM [2]: 85.6%; growth at 10 µM [3]: 96%; growth at 10 µM [4]: 107%; growth at 10 µM (IGROV-1): 117%; growth at 10 µM [5]: 101%; growth at 10 µM (M14): 118%; growth at 10 µM (Malme-3M): 115%; growth at 10 µM (LOX IMVI): 101%; growth at 10 µM (U-251): 94.9%; growth at 10 µM (SNB-19): 107%; growth at 10 µM (SF-268): 108%; growth at 10 µM (HT-29): 96.4%; growth at 10 µM [6]: 95%; growth at 10 µM (HCT-116): 104%; growth at 10 µM (NCI-H522): 78.6%; growth at 10 µM (NCI-H460): 112%; growth at 10 µM (NCI-H322M): 112%; growth at 10 µM (NCI-H23): 104%; growth at 10 µM (HOP-62): 104%; growth at 10 µM [7]: 104%; growth at 10 µM (A549): 94.7%; growth at 10 µM (RPMI-8226): 107%; growth at 10 µM (ACHN): 99.7%; growth at 10 µM (RXF 393): 101%; growth at 10 µM (SN12C): 115%; growth at 10 µM [8]: 109%; growth at 10 µM [9]: 103%; growth at 10 µM (T47D): 93.5%
